Published values from different studies.
Compare with care: the assays were run in different laboratories.
Target: 5'-AMP-activated protein kinase catalytic subunit alpha-2 (PRKAA2, Homo sapiens, UniProt P54646)

Nc1ncnc2occ(-c3ccc(NC(=O)Nc4cc(C(F)(F)F)ccc4F)cc3)c12 — remaining signal (cell-free assay; 20 µM): 7.6%
Cc1cc(NC(=O)c2cccc3cc(-c4cccc5[nH]nc(N)c45)ccc23)ccc1F — activity vs control (enzyme activity; inhibitor; 0.1 µM): 97%
CCCCN(CCCC)C(=O)CN1C[C@H](c2cc(OC)c3c(c2)OCO3)[C@@H](C(=O)O)[C@@H]1CC(C)(C)CCC — remaining binding (cell-free assay; competition with immobilised ligand; 1 µM): 100%
CCN(CC)c1ccc(C2=NNC(=O)CC2C)cc1[N+](=O)[O-] (stereo not shown) — remaining activity (enzyme activity; inhibitor; 10 µM): 108%
CCCCNc1ncc2c(-c3ccc(F)cc3)nn(C[C@H]3CC[C@H](N)CC3)c2n1 — inhibition (target engagement in cells; inhibitor; chemoproteomics; 20 mM): 22.8%
COc1cc(-c2cc(-c3ccc(N4CCNCC4)cc3)cnc2C)cc(OC)c1OC — inhibition (enzyme activity; inhibitor; 1 µM): 1%
C=CC(=O)Nc1cc(Nc2nccc(Nc3cc(Cl)c(F)cc3C(C)(C)O)n2)c(OC)cc1N1CC[C@@H](N(C)C)C1 — inhibition (enzyme activity; inhibitor; 1 µM): 12%
CC(=O)N1CCC(c2ccc(C(=O)NC(=N)N)cc2C(F)(F)F)CC1 — remaining binding (cell-free assay; competition with immobilised ligand; 1 µM): 100%
Cc1cnc(NC2CCOCC2)nc1-n1cnc(C(=O)NC(CN)c2cc(F)cc(Cl)c2)c1 (stereo not shown) — remaining activity (enzyme activity; inhibitor; radiometric; 1 µM): 31%
Cc1ccc(NC(=O)c2ccc(C)c(C(F)(F)F)c2)cc1C#Cc1nn(C2CCC(O)CC2)c2ncnc(N)c12 (stereo not shown) — remaining signal (cell-free assay; 10 µM): 90%
COc1cc(Cl)c(C(=O)N[C@@H](CN[C@H]2CC[C@@H](N)CC2)Cc2ccc(C#N)cc2)cc1-c1ccc(CN[C@H](C)c2ccc(C)cc2)o1 — remaining activity (enzyme activity; inhibitor; 1 µM): 89%
CC1=C(C#N)C(c2ccc3c(c2)c(NC(=O)c2ccccc2C)nn3C)C(C#N)=C(C)N1 — remaining binding (cell-free assay; competition with immobilised ligand; 1 µM): 99%
CCCOc1ccc(OC)c(F)c1C(=O)c1ccc(C(=O)N[C@@H]2CNC[C@H]2NC(=O)c2ccc3[nH]ncc3c2)cc1 — remaining activity (enzyme activity; inhibitor; 0.75 µM): 6%
